Assay: Toxicity liver stage against HepG2, at 10uM
Format: cell-based
Design: test concentration 10 uM, cell line HepG2-A16-CD81EGFP
Conditions: human, HepG2-A16-CD81EGFP cells; read-out: INHIBITION
In short: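 Uninfected HepG2-A16-CD81EGFP cells, 3 × 10^3 per well, 1536-well, plated on prespotted compound at 10 μM final, parasite-free screening media added to match infected plates; puromycin 10 μM positive, DMSO 0.5% negative; run in parallel with 48 h PbLuc assay at 37 °C, 5% CO2; viability by CellTiter-Glo luminescence, normalized to controls.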

Structure (SMILES) | cytotoxicity at 10 µM
CS(=O)(=O)N1CCOCC2(CN(Cc3ccccn3)CCO2)C1 (stereo not given) | 3.42%
NC(=O)COc1ccc(CNCc2ccc(F)cc2F)cc1 | -14.4%
Cc1cccc(CN(Cc2ccc(C)o2)C2CC(C)(C)NC(C)(C)C2)n1 | -2.42%
CNC(=O)c1cc2c(nc1N(C)C)CCN(C)CC2 | -149%
CN(Cc1nc2c(cnn2C)c(=O)[nH]1)Cc1ccc(F)cc1F | -1.29%
Cc1cnn(C2CCCN(C(=O)Cc3ccc4c(c3)CCO4)C2)c1 (stereo not given) | -5.83%
CCOc1ncccc1NC(=O)N1CCC(n2cncn2)CC1 | 6.64%
CSc1cccc(CN2CCn3nc(CNC(C)=O)cc3C2)c1 | -1.03%
COC(C)c1cccc(NCc2ccsc2)c1 (stereo not given) | -4.53%
N#Cc1ccccc1Cn1cncn1 | 13.1%
CCn1ncc(Cl)c1CN(C)C(=O)CCn1ncc(Br)c1C | 2.93%
O=C(c1cocn1)N1CCC2(CC1)CC(OCC1CC1)CO2 (stereo not given) | 10%
OCc1cn(CC2CCN(C3CCSC3)CC2)nn1 (stereo not given) | 0.55%
Cc1ccc(CN(C)C(=O)CCn2c(=O)n(C)c3ccccc32)o1 | 4%
CCC(=O)N1CCCCC[C@@H]2[C@@H]1[C@H](c1cccc(F)c1)CN2C | 8.63%
CC(C)n1nc(Cn2cccc2)c2c1CN(C1CCOCC1)C2 | 7.55%
CC1CCN(S(=O)(=O)N2C[C@H](c3ccccc3)[C@@H](N)C2)CC1 | -12.1%
CC(C)(NCCCOc1ccc(C#N)cc1)c1nccs1 | -0.476%
Cc1ccc(CC(=O)NCC(Cc2ccc(F)cc2)C(N)=O)cn1 (stereo not given) | 12%
CCN1CC2(CCCCN2C(=O)c2ccn(C)n2)CC1=O (stereo not given) | 10.5%
CS(=O)(=O)NC1CCN(C(=O)NCCc2ccccc2F)CC1 | -3.83%
O=C(CC1CCCC1)N1C[C@@H]2C[C@@H]1CN2 | -0.714%

Structure (SMILES) | cytotoxicity at 10 µM
N#Cc1ccc(Cl)cc1N1CCC(OC2CCOCC2)CC1 | 3.99%
COc1cc(CNCCNC(=O)c2ccc(O)cc2)ccc1SC | 9.72%
Cn1nnnc1SC1CCc2ccccc2NC1=O (stereo not given) | -3.22%
Cn1nc(Br)c2c(NCCCS(N)(=O)=O)ncnc21 | 16.4%
Cc1[nH]/c(=N\C(=O)c2csc(NC3CCCC3)n2)sc1C | 38.8%
CNC(=O)[C@@H]1C[C@@H](NC(=O)c2ccc(OC)o2)CN1Cc1sccc1C | 2.29%
O=C(c1ccccc1)N1CC(C(=O)N2CCOCC2)C2(CCOCC2)C1 (stereo not given) | 3.07%
CCn1nc(CC(C)C)cc1C(=O)N1CCOCC(O)C1 (stereo not given) | -14.3%
CC(C)NC(=O)CS(=O)(=O)c1cc2c(cc1Cl)OCCO2 | -2.46%
O=C(c1ccc2ncsc2c1)N1CCC(C(=O)O)(n2cccn2)CC1 | 6.01%
CCn1ccnc1CN(C)C1CCCN(CCc2ccccc2)C1 (stereo not given) | -8.63%
CSc1nc(O)c(Cc2ccccc2)c(=O)n1-c1ccccc1 | -6.24%
CCN1CCCC1CNCc1cc2cc(C)c(C)cc2[nH]c1=O (stereo not given) | -6.69%
CCc1ncc(CN2CCc3nc4sc(C)cc4c(=O)n3CC2)cn1 | -6.47%
O=C(NC1CC1)N1C[C@H]2CN(Cc3cccc(F)c3)C(=O)[C@H]2C1 | -70.5%
CC(=O)N1CC2(CCCN2Cc2ccc(Cl)cc2)Cc2ccccc21 (stereo not given) | 11.9%
C[C@@H]1CN(C(=O)C2(Cn3cccn3)CC2)CC[C@@]1(O)C1CCOCC1 | 3.48%
Cc1nc(C2CCCN2C(=O)CCc2ccc(F)cc2)ncc1C(N)=O (stereo not given) | -15.7%
CC(C)Oc1ccccc1C1CC(=O)Nc2nc(N3CCOCC3)sc21 (stereo not given) | 14.3%
CNC(=O)c1cn[nH]c1C1CCCN1c1nc(C)cc(C)n1 (stereo not given) | 2.81%
Nc1nccnc1CC1CCCN(Cc2cccc3[nH]ccc23)C1 (stereo not given) | 0.994%
COCC1CN(S(=O)(=O)c2ccccc2)Cc2ncnn2C1 (stereo not given) | -117%

Structure (SMILES) | cytotoxicity at 10 µM
CNC(=O)[C@@H]1C[C@@H](n2cc(-c3ccc(Cl)cc3)nn2)CN1 | -3.95%
CN(C)CC(=O)N1CCOCC(Cc2ccccn2)C1 (stereo not given) | 5.88%
O=C(c1cc(CC2(NCc3ccccc3)COC2)no1)N1CCCCC1 | 1.14%
COCCC1(CO)CCCN(C(=O)c2cc(Cl)ccc2F)C1 (stereo not given) | 4.36%
Oc1cccc(-c2cc(CC3(N(CC4CC4)CC4CC4)COC3)no2)c1 | 6.15%
CCSCC(C)NCc1nncn1C1CCCCC1 (stereo not given) | 15.3%
O=S(=O)(c1cccnc1)N1C[C@@H]2COC[C@]2(COCC2CC2)C1 | 4.83%
Cc1ccc(CNC(=O)NCc2csc(C)n2)cn1 | -8.24%
O=C(c1cnccn1)N1CCC2(CC1)C(=O)NCC2c1ccccc1 (stereo not given) | -3.68%
CN(C)[C@@H]1CN(Cc2cnn(C)c2)[C@@H]2COC[C@H]12 | 7.37%
CN(C)CCOCc1nnc2n1CCN(Cc1ccoc1)CC2 | -10.7%
CC1(C)CNC(=O)c2nc(CCN3CCC(O)CC3)[nH]c2C1 | -10.4%
CS(=O)(=O)Cc1noc(CN2CCc3c(Cl)cccc3C2)n1 | -4.07%
COC(=O)C1CCN(C(=O)Nc2cc(-n3cccc3)ccc2F)CC1 | 5.44%
Cc1ccc(OCC(C)NS(C)(=O)=O)cc1 (stereo not given) | 14.8%
CC(=O)N1CCC(n2nccc2-c2cnc(N3CCCC3)nc2)CC1 | -0.00173%
Cc1cc(N(C)C)nc(C2(C)CCCN2C(=O)c2cncnc2C)n1 (stereo not given) | -11.3%
O=C(c1nc(Cc2c[nH]c3ccccc23)no1)N1CCCCC1 | 6.04%
O=C(Cc1cccnc1)N1CCC2(CC1)CCN(C1CCOCC1)C2 | -8.16%
CN(C)c1ccc2c(c1)CN(C(=O)c1ccnnc1)C2c1cnco1 (stereo not given) | 0.841%
CCn1ncc2c1C(COC)N(C(=O)CCc1ccccc1)CC2 (stereo not given) | -96.8%
Cc1cc(CS(=O)(=O)NC2CCCc3ccccc32)on1 (stereo not given) | -1.57%

Structure (SMILES) | cytotoxicity at 10 µM
CS(=O)(=O)NC[C@H]1Cn2c(-c3ccccc3)cnc2CO1 | -2.96%
CN1CCOCC12CCN(Cc1ccoc1)CC2 | 2.93%
C[C@@H]1CN(C(=O)c2cc(Cn3ccc4ccccc43)[nH]n2)C[C@H](C)O1 | -12.2%
Cc1c[nH]c(C(=O)N2CCn3nc(C(=O)NC4CC4)cc3C2)n1 | -2.66%
O=C(c1ccsc1)N1C[C@@H]2CCN(C(=O)c3cccc(F)c3)[C@@H]2C1 | 1.47%
CCCOCC(=O)N1CCCN(Cc2csc(CC)n2)CC1 | 3.78%
CSCC(C)(O)CNC(=O)c1ccc(F)cc1Cl (stereo not given) | -2.79%
O=C(CCN1CCCC1)Nc1c2c(cc3c1CCC3)CCC2 | 6.3%
Cc1n[nH]c(C2CN(Cc3csc(C4CCCCC4)n3)CCO2)n1 (stereo not given) | 23.8%
Cc1cc(CNc2ccnn2CC(C)C)ccc1-n1cncn1 | 24%
Cc1ccc(-c2ncc(C(=O)NS(C)(=O)=O)s2)c(C)c1 | -8.91%
COc1cc(C)nc(N2CCN(C(=O)CCc3nccs3)CC2)n1 | -15.8%
CN(C)C(=O)c1ccc(OC2CCCC2)cc1 | -3.51%
CC(C)c1ccc(S(=O)(=O)N2CSCC2C(=O)NCC(F)(F)F)cc1 (stereo not given) | -13.3%
COCc1nc(C(=O)N2CCCC2c2ccc(OC)cc2)cs1 (stereo not given) | -3.81%
Cc1nc2cc(=O)[nH]n2c(C)c1CC(=O)NCc1ccoc1 | -10.4%
Cc1nc2ccc(C(=O)N3C[C@@H](O)[C@H](N4CCOCC4)C3)cc2[nH]1 | -5.81%
COc1ccc(F)cc1CN1CCCn2nc(CNS(C)(=O)=O)cc2C1 | 2.23%
CCc1nc(CNC(C)c2cccc(N3CCCC3=O)c2)cs1 (stereo not given) | 7.28%
CN(CC(=O)NCC(F)(F)F)Cc1cccc2c1OCCO2 | -18.7%
CSCC[C@@H](CO)NC(=O)c1ccc2nc(NS(C)(=O)=O)sc2c1 | 10.7%
COc1cc(Cc2nc3c([nH]2)CC(C)(C)CNC3=O)cc(OC)c1 | -6.27%

Structure (SMILES) | cytotoxicity at 10 µM
O=C(CCN1CCOC(C(F)(F)F)C1)NCc1ccc(Cl)cc1 (stereo not given) | -9.93%
O=C(NCc1ccccc1CN1CCC(O)CC1)Nc1ccccc1 | 7.77%
Cc1nccn1-c1ccc(CN2CC3C[C@@H](O)CN3C[C@@H]2C)cc1 (stereo not given in full) | 6.26%
COCCn1ccc2ccc(C(=O)N3CCN(C(C)=O)CC3)cc21 | -8.6%
CO[C@@H]1CCN(Cc2ccc(C)o2)[C@H]1Cc1ccccc1 | -3.15%
CN(Cc1cc[nH]n1)C(=O)c1ccc2c(c1)nc(N1CC[C@H](O)C1)n2C | 4.43%
Cc1ccc(S(=O)(=O)Cc2noc([C@@H]3C[C@@H](O)CN3)n2)cc1 | -5.78%
CC(C)N1CCC(NC(=O)NC2CCOc3ccc(Br)cc32)CC1 (stereo not given) | -6.64%
Cc1nc2ccc(CN3CC4(CCOC4)CCC3=O)cc2[nH]1 (stereo not given) | 11.7%
Cc1ccc(CN(CCCN2CCOCC2)Cc2cnc(C)n2C)o1 | -24%
CC(C)c1nc(CN(C)C(=O)C(O)c2ccc(Cl)cc2)cs1 (stereo not given) | -150%
CCOC(=O)CC(C)Nc1nc(C(C)(C)C)nc2c1cnn2C (stereo not given) | 6.51%
COCC(=O)N1C[C@H]2CNC[C@@]2(C(=O)NCc2cc(C)n[nH]2)C1 | 8.29%
COc1c(CNCC(O)COc2ccc3c(c2)OCO3)c(C)nn1C (stereo not given) | 3.07%
Cc1cccc(NC2CCc3c2[nH]c(=O)n(C2CCCCC2)c3=O)c1C (stereo not given) | 5.05%
CC(=O)c1cccc(OCC(=O)NS(=O)(=O)c2ccc(C)s2)c1 | -8.29%
O=C(NCc1cccnc1)C1CC(=O)N(CC2CC2)C1 (stereo not given) | -3.46%
CCC(CC)CN1CCCn2nc(CNC(=O)COC)cc2C1 | 2.66%
Cc1oncc1C(=O)N1CCC2(CC1)CC(N1CCOCC1)C2 | -2.69%
O=c1c2sccc2nc2n1CCN(Cc1cc(F)ccc1F)CC2 | -21.8%
CC(C)C1=NOC(c2nc(-c3cccc(Cl)c3)no2)C1 (stereo not given) | -7.42%
O=C(C1CCCc2[nH]ncc21)N1CCCCCC1 (stereo not given) | 4.65%
